Experimental data gathered from unrelated publications.
Lines come from different studies, so protocols differ.
Target: Casein kinase I isoform epsilon (CSNK1E, Homo sapiens, UniProt P49674)

CC1=C(C#N)C(c2ccc3c(c2)c(NC(=O)c2ccccc2C)nn3C)C(C#N)=C(C)N1  remaining binding (cell-free assay; competition with immobilised ligand; 1 µM): 100%
N#CCCc1ccc2c(c1)-c1[nH]c3ccc([N+](=O)[O-])cc3c1CC(=O)N2  remaining signal (cell-free assay; 0.5 µM): 91.4%
Cn1c2c(Cl)c(Cl)ccc2c2cc(N)[nH]c(=O)c21  ΔTm (thermal stability; DSF; 10 µM): 0.5 °C
CCCCN(CCCC)C(=O)CN1C[C@H](c2cc(OC)c3c(c2)OCO3)[C@@H](C(=O)O)[C@@H]1CC(C)(C)CCC  remaining binding (cell-free assay; competition with immobilised ligand; 1 µM): 100%
O=c1cc(-c2cccc3c2Sc2ccccc2S3)oc(N2CCOCC2)c1  remaining activity (enzyme activity; inhibitor; 0.5 µM): 104%
Cn1c2c(Cl)c(Cl)ccc2c2cc[nH]c(=O)c21  ΔTm (thermal stability; DSF; 10 µM): 1 °C
O=C(NCCCNc1nc(Nc2cccc(NC(=O)N3CCCC3)c2)ncc1I)c1cccs1  inhibition (enzyme activity; inhibitor; 1 µM): -16%
Nc1nc(Nc2ccc(S(N)(=O)=O)cc2)nn1C(=O)c1c(F)cccc1F  remaining signal (cell-free assay; 0.5 µM): 96.9%
O=C(Nc1cnn(-c2csc(C(=O)NC3COC3)c2)c1)Nc1c(F)cccc1Cl  remaining activity (enzyme activity; inhibitor; 5 µM): 88.6%
CC1(C)NC(=O)c2[nH]c3c(Cl)c(Cl)ccc3c2C1C#N (centres unmarked)  ΔTm (thermal stability; DSF; 10 µM): 1.8 °C
O=C(N1CCS(=O)(=O)CC1)N1C[C@H](c2ccc(OC(F)(F)F)cc2)C[C@H](c2nc(C3CC3)no2)C1  remaining binding (cell-free assay; competition with immobilised ligand; 1 µM): 100%
CC(C)(C)c1nc(-c2cccc(NS(=O)(=O)c3c(F)cccc3F)c2F)c(-c2ccnc(N)n2)s1  remaining activity (enzyme activity; inhibitor; radiometric; 1 µM): 89%
CC(C)(O)[C@H]1CC[C@H](Nc2ccc3ncc(-c4cccc(C(F)(F)F)c4)n3n2)CC1  remaining activity (enzyme activity; inhibitor; 1 µM): 78.5%
CS(=O)(=O)CCNCc1ccc(-c2ccc3ncnc(Nc4ccc(OCc5cccc(F)c5)c(Cl)c4)c3c2)o1  remaining activity (enzyme activity; 0.5 µM): 99.4%
O=C(NS(=O)(=O)c1ccc(NCC2CCOCC2)c([N+](=O)[O-])c1)c1ccc(N2CCN(Cc3ccc(C(F)(F)F)cc3-c3ccc(Cl)cc3)CC2)cc1Oc1cnc2[nH]ccc2c1  remaining binding (cell-free assay; competition with immobilised ligand; 1 µM): 95%
Nc1ncnc2occ(-c3ccc(NC(=O)Nc4cc(C(F)(F)F)ccc4F)cc3)c12  remaining activity (enzyme activity; inhibitor; 20 µM): 0.65%
O=C1Nc2ccc(Cl)cc2C1=Cc1cc(Cl)c(O)c(Cl)c1  remaining activity (enzyme activity; 0.5 µM): 66.6%
CC(C)(O)c1cncc(-c2nc3ccc(F)cc3n2C2CC2)c1  remaining binding (cell-free assay; competition with immobilised ligand; 1 µM): 100%
Cc1sc(C(=O)NC2COC2)cc1-n1cc(NC(=O)Nc2c(F)cccc2Cl)cn1  remaining activity (enzyme activity; inhibitor; 10 µM): 97.9%
CN([C@@H]1CCc2c(CC(=O)O)c3ccccc3n2C1)S(=O)(=O)c1ccc(F)cc1  remaining binding (cell-free assay; competition with immobilised ligand; 1 µM): 90%
COc1cc2ncnc(Nc3ccc(Oc4ccccc4)cc3C)c2cc1OC  inhibition (enzyme activity; inhibitor; 1 µM): 2%
Cc1ccc(NC(=O)c2ccc(CN3CCN(C)CC3)cc2)cc1Nc1nccc(-c2cccnc2)n1  activity vs control (enzyme activity; inhibitor; 0.5 µM): 92.4%
CCS(=O)(=O)c1cc2cc(C[C@@](O)(CC(C)(C)c3ccc(F)cc3C(N)=O)C(F)(F)F)[nH]c2cn1  remaining binding (cell-free assay; competition with immobilised ligand; 1 µM): 97%
